What was measured:
[1] = Selectivity is ratio of efficacy of alpha-1B to that of alpha1A adrenoceptor; type: functional
Canis familiaris = species on record: Canis familiaris; test: Ratio of MAP ED delta20 to that of IUP ED delta5
[2] = biological target: T1, Alpha-1D adrenergic receptor (Rattus norvegicus) (UniProt P23944); test: Functional agonism of the compounds to constrict tissue containing the alpha-1D adrenergic receptor in rat aorta; type: tissue-based
T1 sequence (whole entry): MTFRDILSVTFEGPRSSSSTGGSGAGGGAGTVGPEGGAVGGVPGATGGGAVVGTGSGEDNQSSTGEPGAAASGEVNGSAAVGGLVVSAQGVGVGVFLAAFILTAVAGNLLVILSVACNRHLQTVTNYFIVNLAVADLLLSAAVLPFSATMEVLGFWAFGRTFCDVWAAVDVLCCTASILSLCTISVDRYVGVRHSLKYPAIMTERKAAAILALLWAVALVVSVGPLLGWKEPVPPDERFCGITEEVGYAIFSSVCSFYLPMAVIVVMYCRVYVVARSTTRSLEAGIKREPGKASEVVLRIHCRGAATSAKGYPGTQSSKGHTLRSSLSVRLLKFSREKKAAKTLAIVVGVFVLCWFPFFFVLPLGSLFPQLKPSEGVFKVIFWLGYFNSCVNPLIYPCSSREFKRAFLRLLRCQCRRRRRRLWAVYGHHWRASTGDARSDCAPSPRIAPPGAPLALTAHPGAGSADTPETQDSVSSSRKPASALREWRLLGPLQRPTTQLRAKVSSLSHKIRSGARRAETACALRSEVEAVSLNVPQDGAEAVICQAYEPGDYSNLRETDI
Method in brief: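 Agonist dose–response curves were run on isolated tissue: rabbit urethra for α1A, rat spleen for α1B, and rat aorta for α1D.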

[3] = Relative affinities for alpha-2a and alpha-1A receptors
[4] = biological target: T2, Alpha-1A adrenergic receptor (Oryctolagus cuniculus) (UniProt O02824); test: Efficacy relative to phenylephrine (PE) to constrict tissue containing the alpha-1A adrenergic receptor in rabbit urethra; type: functional, tissue-based
T2 sequence (whole entry): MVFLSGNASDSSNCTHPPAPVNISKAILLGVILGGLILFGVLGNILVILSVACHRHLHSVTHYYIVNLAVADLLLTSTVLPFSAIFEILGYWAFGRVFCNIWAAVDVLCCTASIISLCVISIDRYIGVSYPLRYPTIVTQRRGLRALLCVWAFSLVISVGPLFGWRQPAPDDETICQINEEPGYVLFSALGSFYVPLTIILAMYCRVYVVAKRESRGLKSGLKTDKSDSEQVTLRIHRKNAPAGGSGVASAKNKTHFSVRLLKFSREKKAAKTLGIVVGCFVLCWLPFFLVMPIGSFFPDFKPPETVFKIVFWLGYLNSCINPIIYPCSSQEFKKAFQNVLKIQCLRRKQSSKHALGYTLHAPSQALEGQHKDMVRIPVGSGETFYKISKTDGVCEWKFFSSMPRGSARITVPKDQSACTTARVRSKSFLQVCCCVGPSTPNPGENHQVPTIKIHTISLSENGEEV
Method in brief: (§1)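 α1-agonist dose–response curves in isolated tissue: rabbit urethra (α1A), rat spleen (α1B), rat aorta (α1D). Agonist potency and efficacy read from the concentration–response curves.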

[5] = biological target: T3, Alpha-1D adrenergic receptor (Rattus norvegicus, UniProt P23944); test: In vitro binding affinity towards alpha-1D adrenergic receptor of rat clone in radioligand binding assay
T3 sequence (P23944 whole entry): T1 sequence (whole entry)
Method in brief: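 Radioligand binding at α1 subtypes: α1A from rat submaxillary gland, α1B hamster clone, α1D rat clone. Run essentially per an earlier method.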

[6] = biological target: T4, Alpha-2A adrenergic receptor (Homo sapiens, UniProt P08913); test: In vitro binding affinity towards alpha-2A adrenergic receptor of human clone in radioligand binding assay
T4 sequence (P08913 whole entry): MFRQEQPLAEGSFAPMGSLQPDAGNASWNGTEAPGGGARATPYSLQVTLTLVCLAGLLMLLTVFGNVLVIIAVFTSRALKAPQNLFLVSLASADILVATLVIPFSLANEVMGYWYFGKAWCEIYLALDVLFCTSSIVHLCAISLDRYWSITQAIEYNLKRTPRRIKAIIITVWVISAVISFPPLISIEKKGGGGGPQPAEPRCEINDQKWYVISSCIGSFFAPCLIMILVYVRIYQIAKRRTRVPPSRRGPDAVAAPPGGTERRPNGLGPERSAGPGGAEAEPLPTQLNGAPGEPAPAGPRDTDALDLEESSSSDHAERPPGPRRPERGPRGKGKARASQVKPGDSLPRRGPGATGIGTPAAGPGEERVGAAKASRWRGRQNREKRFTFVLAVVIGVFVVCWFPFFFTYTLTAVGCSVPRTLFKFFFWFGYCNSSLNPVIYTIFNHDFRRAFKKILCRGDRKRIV

[7] = biological target: T1, Alpha-1D adrenergic receptor (Rattus norvegicus); test: Efficacy relative to phenylephrine (PE) constrict tissue containing the alpha-1D adrenergic receptor in rat aorta; type: functional, tissue-based; method in brief: as §1
[8] = biological target: T5, Alpha-2A adrenergic receptor (Rattus norvegicus) (UniProt P22909); test: Efficacy relative to clonidine to constrict tissue containing the alpha-2A adrenergic receptor in rat prostatic vas deferens
T5 sequence (whole entry): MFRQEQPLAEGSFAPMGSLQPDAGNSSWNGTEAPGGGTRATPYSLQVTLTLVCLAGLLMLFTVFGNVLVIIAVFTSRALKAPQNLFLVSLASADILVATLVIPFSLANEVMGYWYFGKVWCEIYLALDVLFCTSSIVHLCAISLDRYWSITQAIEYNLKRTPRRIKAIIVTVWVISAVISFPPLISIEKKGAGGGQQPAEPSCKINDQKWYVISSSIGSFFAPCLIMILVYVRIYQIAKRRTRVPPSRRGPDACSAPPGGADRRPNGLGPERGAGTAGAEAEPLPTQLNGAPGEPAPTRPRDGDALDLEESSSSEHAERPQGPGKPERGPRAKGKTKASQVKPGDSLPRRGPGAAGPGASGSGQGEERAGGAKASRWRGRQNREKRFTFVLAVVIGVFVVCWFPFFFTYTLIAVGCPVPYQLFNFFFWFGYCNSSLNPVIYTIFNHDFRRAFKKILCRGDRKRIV

[9] = biological target: T5, Alpha-2A adrenergic receptor (Rattus norvegicus); test: Functional agonism to constrict tissue containing alpha-2A adrenergic receptor in rat prostatic vas deferens; type: tissue-based

For CC(N)C(O)c1ccccc1 (stereo not drawn) [PHENYLPROPANOLAMINE], which Selectivity [1] is on record?
Its Selectivity is 1.

What about the Ratio (Canis familiaris) of the same compound?
The Ratio was 0.4.

And the pD2 [2]?
Its pD2 is 4.12.

And the Selectivity [3]?
The Selectivity was 0.03.

And the Efficacy [4]?
The Efficacy was 68%.

What about the Ki [5] of the same compound?
The Ki was 8510 nM.

And the Ki [6]?
The Ki was 275 nM.

What about the Efficacy [7] of the same compound?
Its Efficacy is 91%.

And the Efficacy [8]?
Its Efficacy is 85%.

What does the source list for O=C(Nc1cccc2c1CCCC2c1c[nH]cn1)C(F)(F)F (stereo not drawn)?
pD2 [9]: 7.14; Ratio (Canis familiaris): 1.1; Selectivity [3]: 2; Efficacy [4]: 118%; Ki [6]: 309 nM; Efficacy [8]: 100%

Which pD2 [9] does the source give for O=S(=O)(CC(F)(F)F)Nc1cccc2c1CCCC2c1c[nH]cn1 (single isomer, unassigned; (+)) here?
Its pD2 is 6.59.

What about the Ratio (Canis familiaris) of the same compound?
The Ratio was 3.

What about the Selectivity [3] of the same compound?
The Selectivity was 8.

What about the Efficacy [4] of the same compound?
Its Efficacy is 52%.

And the Ki [5]?
Its Ki is > 10000 nM.

What about the Ki [6] of the same compound?
The Ki was 955 nM.

What about the Efficacy [8] of the same compound?
The Efficacy was 100%.

What does the source list for COc1ccc(OC)c(C(O)CN)c1 (stereo not drawn) [DESGLYMIDODRINE]?
pD2 [9]: 8.23; Selectivity [1]: 12; Ratio (Canis familiaris): 1.3; pD2 [2]: 5.73; Selectivity [3]: 0.7; Efficacy [4]: 133%; Ki [5]: 1660 nM; Ki [6]: 1450 nM; Efficacy [7]: 68%; Efficacy [8]: 20%

What does the source list for CN(c1cccc2c1CCCC2c1c[nH]cn1)S(C)(=O)=O (stereo not drawn)?
pD2 [9]: 7.08; Ratio (Canis familiaris): 2.5; Selectivity [3]: 0.4; Efficacy [4]: 79%; Ki [6]: 85.1 nM; Efficacy [8]: 100%

Reference: ChEMBL document CHEMBL1148329, “Synthesis and structure-activity studies on N-[5-(1H-imidazol-4-yl)-5,6,7,8-tetrahydro-1-naphthalenyl]methanesulfonamide, an imidazole-containing alpha(1A)-adrenoceptor agonist” (J Med Chem, 2004)
